Assay [1] concerns HL-60. Kind of assay: Effect on human HL60 cells assessed as fold change in DSTYK gene expression at 1.085 uM incubated for 6 hrs by microarray-based method. The class given is functional. The procedure, abridged:
(§1)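 HL60 cells were treated in triplicate with 1.085 µM or vehicle for 6 h. Total RNA was extracted with on-column DNase treatment and profiled on expression arrays.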

For assay [2], the system named is HL-60. Kind of assay: Effect on human HL60 cells assessed as fold change in TRPM2 gene expression at 1.085 uM incubated for 6 hrs by microarray-based method. The format is functional.
The target of another assay is Tubulin (Homo sapiens) (UniProt P68371+Q9H4B7+P0DPH7+P68366+Q13509+Q71U36+P04350+Q3ZCM7+P07437+P68363+Q9BQE3+Q6PEY2+Q13885+Q9BVA1+Q9BUF5). Kind of assay: Inhibition of tubulin polymerization in human HL60 cells at 300 nM by Western blot analysis. The format is cell-based. Particulars: TDE = time-dependent effect. The procedure, abridged:
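Leukemia cells (RS4;11, CEM, HL60) treated with 300 nM for 0, 15, 30, 60 and 360 min. Western blotting for β-tubulin and p53, with lamin B1 as loading control and chemiluminescent detection.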
A general note: In western blotting, separated proteins are transferred to a membrane and probed.

The subject of assay [3] is HL-60. Briefly: Effect on human HL60 cells assessed as fold change in INSIG1 gene expression at 1.085 uM incubated for 6 hrs by microarray-based method. The class given is functional. In a few lines: as §1
The test system of assay [4] is HL-60. Kind of assay: Induction of cell cycle arrest in human HL60 cells assessed as accumulation of cells at G0/G1 phase at EC50 incubated for 18 hrs by PI staining based flow cytometric analysis (reference value: 56.3%). The format is functional. On the technique in general: Flow cytometry measures light scatter and fluorescence of single cells or particles in a stream.

Assay [5] relates to HL-60. Briefly: Effect on human HL60 cells assessed as fold change in LILRA5 gene expression at 1.085 uM incubated for 6 hrs by microarray-based method. The class given is functional. In a few lines: as §1
The test system of assay [6] is HL-60. Kind of assay: Effect on human HL60 cells assessed as fold change in HRH1 gene expression at 1.085 uM incubated for 6 hrs by microarray-based method. The format is functional. The procedure, abridged: as §1
The subject of assay [7] is HL-60. Kind of assay: Effect on human HL60 cells assessed as fold change in ATP6AP1L gene expression at 1.085 uM incubated for 6 hrs by microarray-based method. The class given is functional. In a few lines: as §1
In assay [8] the test system is HL-60. Briefly: Induction of cell cycle arrest in human HL60 cells assessed as accumulation of cells at sub G0/G1 phase at EC50 incubated for 18 hrs by PI staining based flow cytometric analysis (reference value: 1.67%). The class given is functional.
The subject of assay [9] is HL-60. Kind of assay: Effect on human HL60 cells assessed as fold change in GBP3 gene expression at 1.085 uM incubated for 6 hrs by microarray-based method. The format is functional. In a few lines: as §1
In assay [10] the test system is HL-60. Kind of assay: Effect on human HL60 cells assessed as fold change in TAF15 gene expression at 1.085 uM incubated for 6 hrs by microarray-based method. The class given is functional. In a few lines: as §1
Assay [11] relates to HL-60. Briefly: Effect on human HL60 cells assessed as fold change in PNMT gene expression at 1.085 uM incubated for 6 hrs by microarray-based method. The format is functional. The procedure, abridged: as §1

In the case of `COC(=O)c1[nH]c2cc(OC)ccc2c1-c1ccc(C(F)(F)F)cc1`, the “fold change (FC)” value is listed as 1.61 in the assay with HL-60 [1]; 2.21 in the assay with HL-60 [2]; -1.64 with HL-60 [3]; -1.64 with HL-60 [5]; 1.51 with HL-60 [6]; -1.53 with HL-60 [7]. The “fold change (FC)” value in the assay on HL-60 [9] is given as -1.62; in the assay with HL-60 [10] it was 1.75; in the assay with HL-60 [11] it was -1.53. Moreover, the inhibition result at Tubulin (Homo sapiens) was “Tde”. Besides, the figures for the Activity with HL-60 [4] and with HL-60 [8] were 10.6% and 24.1%, respectively.
